Laboratory results taken from the EternaBench riboswitch data.

System: MS2 coat protein
Test: apparent Kd, MS2 coat protein; higher = weaker binding; RNA-MaP array; FMN 200 µM where present
How it was run: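 The apparent Kd is reported as the median of filtered per-cluster binding-curve fits. To get these curves, designs transcribed by stalled E. coli RNA polymerase on Illumina sequencing-chip clusters were titrated with SNAP-549-labelled MS2 coat protein from 0.7 or 1.5 nM, doubling to 3 µM. Titrations were run without and then with constant ligand in 100 mM Tris-HCl pH 7.5, 80 mM KCl, 4 mM MgCl2, BSA, DTT, yeast tRNA and Tween-20, and green signal was normalised to red-channel RNA signal and control-cluster median Fmax.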

[1] = designed as: OFF switch for flavin mononucleotide, no ligand
[2] = ligand present: flavin mononucleotide, designed as: OFF switch for flavin mononucleotide
[3] = designed as: ON switch for flavin mononucleotide, no ligand
[4] = ligand present: flavin mononucleotide, designed as: ON switch for flavin mononucleotide

| Sequence | apparent Kd [1] [µM] | apparent Kd [2] [µM] | apparent Kd [3] [µM] | apparent Kd [4] [µM] |
| --- | --- | --- | --- | --- |
| AUUUGACACGUAGGAUAUCGCUUAAAUUUAACACGAGAAGGACGAACAUGAGGAUCACCCAUGUAUCAUGGAGUAGAUAAUUUG | 0.115 | 0.329 | – | – |
| UGUCGGAGCAGAGGAUAUUACAUGAGGAUCACCCAUGUAUGAACCAAUAGCUGGAAACAGCACUGUAAGAAGGCUGCUCCGACA | 0.00867 | 0.0962 | – | – |
| AGUAGAUCAGGAUAUACAUAAAUGAUAAUUAUGUAACUUCAACAUGAGGAUCACCCAUGUAGAAGGGAUCUACA | 0.0163 | 0.015 | – | – |
| GGAUCGAGUGUGAGGAUAUGCUGGUCCUUGGAUCAGCAGAAGGCACAUGAGGAUCACCCAUGUGGUAACGGUCC | 0.19 | 0.537 | – | – |
| AGCUCGCGAAGAGGAUAUACAGCGGCGACCUAUCAUGACGAGCGGGUUACAUGAGGAUCACCCAUGUAGAAGGCUUCCCGACUC | 0.0266 | 0.0739 | – | – |
| GGUAUACUGCAGGAUAUUAGCUGAGAUAUCCGCUGAGAAGGGCAGACAUGAGGAUCACCCAUGUACCGAGUAGU | 0.0319 | 0.0188 | – | – |
| GUGACGAUGUAAGGAUAUGCAGUGGAUAACACUGCAGAAGGUACAUGAGGAUCACCCAUGUAACUCUAAUAAUAAUAACGUCAC | 0.0121 | 0.017 | – | – |
| UCUUACGGAGGAUAUACAUGAGGAUCACCCAUGUAUGGUACGUUGGCUCUACCUUAUAGUAGAAGGCCGGAAGG | 0.037 | 0.233 | – | – |
| AUUAUUUAUAGUUAUUUUUAUUUUACAGAAGGUGAAUUAUUUACAUGAGGAUCACCCAUGUUCUUCAAGGAUAUGUUGUUAUAC | – | – | 0.0494 | 0.0221 |
| AACGCGUCAGGAUAUGCCAUAAAUUACCUAAUACGACCAUAGCAGAAGGGACAUGAGGAUCACCCAUGUAAAUA | 0.0362 | 0.0288 | – | – |
| ACAUGAGGAUCACCCAUGUUAAAUGAGGAUAUAUGACUGCACAUGAGGUUCACCCAUGUUCUACCGUAGAAGGUAUAAAUAAUU | – | – | 0.0717 | 0.0761 |
| UUCGGACUAUCAGGAUAUGGUGUAGCCUAGUAAAGGACAUGAGGAUCACCCAUGUACCAUUGGUACCAGAAGGGAUGAUCCUAC | – | – | 0.03 | 0.0249 |
| AUCUACCUAGGAUAUACAUGAGGAUCACCCAUGUACAGUUUCAUCUAGGGAUACUCACGUAGAAGGAGGUAGAU | 0.0366 | 0.0215 | – | – |
| GUCGUGUGAGGAUAUGCACGAGUGACAGGGAGGCUGUCACAGCAGAAGGUACAUGAGGAUCACCCAUGUGAAAU | 0.0291 | 0.0243 | – | – |
| CUUUUGUGAGGAUAUUAGUAGUAAAUAAAUUAAAUUACUACUGAGAAGGCACAUGAGGAUCACCCAUGUUCCUC | 0.0313 | 0.243 | – | – |
| GGGUACGUUUCGUAGCAGUGUCAUCGAGAAGGCCCUGACAUGAGGAUCACCCAUGUUGUUACAUGGGAGGAUAUCGAUGAUGGG | – | – | 0.0484 | 0.00812 |
| GGAUGAGCAAUAGGAUAUGCUGGGAUUGAAUGGGUAGAAGGAUUUCUAGUGGGAAAGACAUGAGGAUCACCCAUGUCGCGGACC | – | – | 0.0252 | 0.0266 |
| UGCUACAUGAGGAUCACCCAUGUAAUGUGGGAUUCGUUAGGACAGGAUAUGAUUGUAUAGUUUUUUCAGAAGGGUCAUUACUUU | 0.0692 | 0.135 | – | – |

| Sequence | apparent Kd [1] [µM] | apparent Kd [2] [µM] | apparent Kd [3] [µM] | apparent Kd [4] [µM] |
| --- | --- | --- | --- | --- |
| GGUGGCGUGAUAACGCUAGAUAUAACAUGAGGAUCACCCAUGUAGGAUAUCCUGCCGAGAGGGCGGGAGAAGGACAACCAAUGG | 0.0419 | 0.0418 | – | – |
| UUUAUUUUUACAGGAUAUCAUCUAUAUAACUCAUGCAAAUGUUUACAUGAGGAUCACCCAUGUUAUGAGAAGGGUAUUGAAACA | – | – | 0.361 | 0.216 |
| GUAGAGUAGUGAGGAUAUACGAGAACGAUAGUUCGGCGAUCCAUUAAUACAUGAGGAUCACCCAUGUAGAAGGCACUUCUCUAC | 0.00711 | 0.0904 | – | – |
| ACGGAACAUGAGGAUCACCCAUGUAUCUGAGAUAAGCUCUCGCAGGAUAUUGAGAGAAGCCUAUUCGAGAAGGGUGACAGCAAA | – | – | 0.0901 | 0.0301 |
| ACAAUACAUGAGGAUCACCCAUGUUAGGAUAUACGCAUGCAUGCAUGCAUGCAUGCAAGUAGAAGGAACCAUGC | 0.0286 | 0.0268 | – | – |
| UUUUUCUCAGGAUAUACAUGAGGAUCACCCAUGUAUAUUAGUGAUAAUACAUGGGAAUGUAGAAGGGAGCUCAU | 0.164 | 0.123 | – | – |
| UGCACGAGGCAAGGAUAUGCUGACAUGAGGAUCACCCAUGUGAGCAUGGGUCUGGUACGGGAUCAGCAGAAGGUGCACCGAGGU | 0.0368 | 0.0274 | – | – |
| AAGUCUGGACGAGGAUAUCAGUUGUAUCUAGAAUCAACAUGAGGAUCACCCAUGUUGCAAUAGGGUGAGAAGGCGUUUGGGCAA | – | – | 0.0818 | 0.0181 |
| UUAACUCAUGUAGGAUAUGCAUGGCGAAGCUACGCAGAAGGACAUGAGGAUCACCCAUGUUCUAGCGUCUGAGUACAGAUGCAA | 0.0434 | 0.29 | – | – |
| CUUUCGUUAGCAGGAUAUGGACAGGCCUGUCCGUCUUGAGUCUGUAACAUGAGGAUCACCCAUGUCCAGAAGGGCUCGAAGGGA | 0.00804 | 0.015 | – | – |
| AAAAAGUCAGGAUAUCGGAAAAAAAAAAAAAAAAAAAAAAACGAGAAGGGACAUGAGGAUCACCCAUGUAAAAA | 0.0558 | 0.0682 | – | – |
| GAUAAGGAAGGAUAUGUGGCCUUAUACAUGAGGAUCACCCAUGUUACGACAUACCACUACACAGAAGGUCUAUUAC | 0.0322 | 0.0305 | – | – |
| UGUAUGGACAGAGGAUAUGCCGAUAGGAUCUACUAUCGAAGAAUCCUCACAUGAGGAUCACCCAUGUAGAAGGCUGUUCAUACU | 0.0082 | 0.0341 | – | – |
| AGUUGUUCAGGAUAUGAUGAAUAUUACAUGAGGAUCACCCAUGUAGAUCCUGAAUAUGAAUCAGAAGGGAAUAUUU | 0.0153 | 0.0325 | – | – |
| GGUGGACAUGAGGAUCACCCAUGUGAGGAUAUCGGCUGGCUAGUGGCGGAUGGCUUCUCGAGAAGGCGCAUAGU | 0.0769 | 0.066 | – | – |
| CGCUACACCCAGAAGGACAUGAGGAUCACCCAUGUAGGAUAUGGGAGACACAGUCCCAUGUAGAGAAACUACGCUAGUGUAGCG | – | – | 0.2 | 0.0814 |
| GCGAUUUUGUAGAAGGUACGUGAUUAGACAAAGUAAGGAUAUACUGACAUGAGGAUCACCCAUGUAUUAAUAGUUAACAGUCGC | – | – | 0.0254 | 0.0149 |
| UUUCCCUGUGUGAGGAUAUACUUGUUUGGGUUUUUGUAGAAGGCACAUGAGGAUCACCCAUGUACUCUGUCCUG | 0.0253 | 0.0306 | – | – |
